Assay results taken from ChEMBL document CHEMBL1141332, “Cytotoxic metabolites from an Indonesian sponge Lendenfeldia sp” (J Nat Prod, 2007).

How the values were obtained:
[1] = test system: SNB-19; assay: Cytotoxicity against human SNB19 cells; assay type: functional; conditions: for CC50: read-out: Log LC50 (the source's name) (converted)
[2] = test system: SK-MEL-2; assay: Cytotoxicity against human SK-MEL-2 cells; assay type: functional; conditions: for CC50: read-out: Log LC50 (the source's name) (converted); for TGI: read-out: Log TGI (converted)
[3] = test system: MDA-MB-435; assay: Cytotoxicity against human MDA-MB-435 cells; assay type: functional; conditions: for TGI: read-out: Log TGI (converted)
[4] = test system: SNB-75; assay: Cytotoxicity against human SNB75 cells; assay type: functional; conditions: for CC50: read-out: Log LC50 (the source's name) (converted); for TGI: read-out: Log TGI (converted)
[5] = test system: NCI-H522; assay: Cytotoxicity against human NCI-H522 cells; assay type: functional; conditions: for CC50: read-out: Log LC50 (the source's name) (converted); for TGI: read-out: Log TGI (converted)
[6] = test system: MDA-MB-231; assay: Cytotoxicity against human MDA-MB-231 cells; assay type: functional; conditions: for TGI: read-out: Log TGI (converted)
[7] = Cytotoxicity against human HS578T cells; assay type: functional; conditions: Hs-578T; for TGI: read-out: Log TGI (converted)
[8] = test system: HCT-116; assay: Cytotoxicity against human HCT116 cells; assay type: functional; conditions: for CC50: read-out: Log LC50 (the source's name) (converted); for TGI: read-out: Log TGI (converted)
[9] = test system: KM12; assay: Cytotoxicity against human KM12 cells; assay type: functional; conditions: for CC50: read-out: Log LC50 (the source's name) (converted); for TGI: read-out: Log TGI (converted)
[10] = test system: HT-29; assay: Cytotoxicity against human HT29 cells; assay type: functional; conditions: for CC50: read-out: Log LC50 (the source's name) (converted); for TGI: read-out: Log TGI (converted)
[11] = test system: EKVX; assay: Cytotoxicity against human EKVX cells; assay type: functional; conditions: for CC50: read-out: Log LC50 (the source's name) (converted); for TGI: read-out: Log TGI (converted)
[12] = test system: CCRF-CEM; assay: Cytotoxicity against human CCRF-CEM cells; assay type: functional; conditions: for TGI: read-out: Log TGI (converted)
[13] = molecular target: T1, Hypoxia inducible factors; HIF-1-alpha, HIF-2-alpha (Homo sapiens, UniProt Q16665+Q99814); assay: Inhibition of HIF1 activity in human T47D cells by cell based reporter assay
Summary of the method: (§1)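 T47D cells grown in DMEM/F12 with glutamine, 10% FCS and penicillin/streptomycin at 37 °C under 5% CO2, then transiently transfected with the pHRE-TK-Luc reporter. Compounds from DMSO stocks were tested at half-log concentrations for 16 h, with luciferase read-out. IC50 was taken from curve fits of triplicate experiments.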

[14] = test system: MDA-MB-231; assay: Inhibition of human MDA-MB-231 cells assessed as cell viability under hypoxic condition after 48 hrs; assay type: functional, cell-based; conditions: MDA-MB-231, 48 h
Summary of the method: (§2)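 Neutral Red proliferation/viability assay on T47D or MDA-MB-231 cells kept in DMEM/F12 with 10% FCS at 37 °C under 5% CO2, with 48 h compound exposure. Read-out was OD540, and % inhibition = 1 − OD540(treated)/OD540(control). IC50 was derived from the concentration–response data.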

[15] = test system: T47D; assay: Inhibition of human T47D cells assessed as cell viability under normoxic condition after 48 hrs; assay type: functional, cell-based; summary of the method: as §2
[16] = test system: CAKI-1; assay: Cytotoxicity against human CAKI1 cells; assay type: functional; conditions: for TGI: read-out: Log TGI (converted)
[17] = test system: T47D; assay: Cell viability of human T47D cells under hypoxic condition after 16 hrs; assay type: functional, cell-based
[18] = test system: T47D; assay: Inhibition of human T47D cells assessed as cell viability under hypoxic condition after 48 hrs; assay type: functional, cell-based; summary of the method: as §2
[19] = molecular target: T1, Hypoxia inducible factors; HIF-1-alpha, HIF-2-alpha; assay: Inhibition of 1, 10-phenanthroline-induced HIF1 activity in human T47D cells by cell based reporter assay; summary of the method: as §1
[20] = test system: MDA-MB-231; assay: Inhibition of human MDA-MB-231 cells assessed as cell viability under normoxic condition after 48 hrs; assay type: functional, cell-based; conditions: MDA-MB-231, 48 h; summary of the method: as §2

## CC(=O)O[C@H]1C[C@H]2[C@@](C)(CC[C@H]3C(C)(C)CCC[C@@]32CO)[C@@H]2CC=C(C(C)=O)[C@H](C=O)[C@@]12C
[1]
  GI50: 1.12 µM
  CC50: 5.75 µM
[1]; read-out: Log TGI (converted)
  TGI: 2.57 µM
[2]
  GI50: 1.62 µM
  CC50: 8.13 µM
  TGI: 3.63 µM
[3]
  GI50: 0.525 µM
  LC50: 4.27 µM
  TGI: 1.74 µM
[4]
  GI50: 0.355 µM
  CC50: 3.47 µM
  TGI: 1.12 µM
[5]
  GI50: 1.05 µM
  CC50: 6.46 µM
  TGI: 2.57 µM
[6]
  GI50: 0.891 µM
  LC50: 4.57 µM
  TGI: 2.09 µM
[7]
  GI50: 0.24 µM
  LC50: 3.24 µM
  TGI: 0.646 µM
[8]
  GI50: 0.186 µM
  CC50: 0.676 µM
  TGI: 0.355 µM
[9]
  GI50: 0.501 µM
  CC50: 4.57 µM
  TGI: 1.7 µM
[10]
  GI50: 0.324 µM
  CC50: 4.27 µM
  TGI: 1.15 µM
[11]
  GI50: 0.832 µM
  CC50: 4.9 µM
  TGI: 2.14 µM
[12]
  GI50: 0.347 µM
  LC50: 4.47 µM
  TGI: 1.17 µM

## CC(=O)C1=CC[C@H]2[C@]3(C)CC[C@H]4C(C)(C)CCC[C@]4(C(=O)O)[C@H]3CC(=O)[C@]2(C)[C@H]1C=O
[1]
  CC50: 3.02 µM
[13]
  IC50: 0.64 µM
[2]
  GI50: 2.4 µM
  CC50: 37.2 µM
  TGI: 5.25 µM
[3]
  GI50: 1.55 µM
  LC50: 6.17 µM
  TGI: 3.09 µM
[4]
  GI50: 1.82 µM
  CC50: 5.89 µM
  TGI: 3.31 µM
[5]
  GI50: 1.74 µM
  CC50: 11.2 µM
  TGI: 4.17 µM
[14]
  IC50: 1.5 µM
[6]
  GI50: 1.66 µM
  LC50: 6.31 µM
  TGI: 3.24 µM
[7]
  GI50: 1.74 µM
  LC50: 19.1 µM
  TGI: 4.37 µM
[15]
  IC50: 1.4 µM
[16]
  GI50: 0.646 µM
  LC50: 12.9 µM
  TGI: 2.45 µM
[8]
  GI50: 0.468 µM
  CC50: 4.07 µM
  TGI: 1.62 µM
[17]
  IC50: 3.3 µM
[18]
  IC50: 1.9 µM
[9]
  GI50: 1.41 µM
  CC50: 21.4 µM
  TGI: 3.89 µM
[10]
  GI50: 0.257 µM
  CC50: > 100 µM
  TGI: 1.62 µM
[19]
  IC50: 0.5 µM
[11]
  GI50: 2.14 µM
  CC50: 25.1 µM
  TGI: 5.62 µM
[20]
  IC50: 1.4 µM

## CC1OC(=O)[C@H]2[C@H]1[C@@H](O)C[C@H]1[C@]3(C)CC[C@H]4C(C)(C)CCC[C@]4(C)[C@H]3C[C@@H](O)[C@]21C (stereo partly specified)
[1]
  CC50: 17 µM
[13]
  IC50: 3.5 µM
[2]
  GI50: 25.1 µM
  CC50: > 100 µM
  TGI: 51.3 µM
[3]
  GI50: 19.1 µM
  LC50: > 100 µM
  TGI: 51.3 µM
[4]
  GI50: 20 µM
  CC50: > 100 µM
  TGI: 47.9 µM
[5]
  GI50: 19.5 µM
  CC50: 77.6 µM
  TGI: 38.9 µM
[14]
  IC50: 5.4 µM
[6]
  GI50: 19.1 µM
  LC50: 87.1 µM
  TGI: 40.7 µM
[7]
  GI50: 19.1 µM
  LC50: > 100 µM
  TGI: 53.7 µM
[15]
  IC50: 4.7 µM
[16]
  GI50: 30.9 µM
  LC50: > 100 µM
  TGI: 56.2 µM
[8]
  GI50: 11.2 µM
  CC50: 47.9 µM
  TGI: 23.4 µM
[17]
  IC50: 6.7 µM
[18]
  IC50: 5.3 µM
[9]
  GI50: 25.1 µM
  CC50: > 100 µM
  TGI: 69.2 µM
[10]
  GI50: 17.4 µM
  CC50: 83.2 µM
  TGI: 38 µM
[19]
  IC50: 2.4 µM
[11]
  GI50: 23.4 µM
  CC50: 89.1 µM
  TGI: 45.7 µM
[20]
  IC50: 4.9 µM

## CC(=O)O[C@@H]1C[C@H]2[C@]3(C)CC[C@H]4C(C)(C)CCC[C@]4(C)[C@H]3C[C@H](O)[C@]2(C)[C@@H](C=O)[C@@H]1C(C)=O [SCALARHERBACIN A]
[1]
  CC50: 1.66 µM
[2]
  GI50: 2.24 µM
  CC50: 16.6 µM
  TGI: 4.79 µM
[3]
  GI50: 1.45 µM
  LC50: 6.76 µM
  TGI: 3.09 µM
[4]
  GI50: 1.58 µM
  CC50: 5.5 µM
  TGI: 2.95 µM
[5]
  GI50: 1.86 µM
  CC50: 7.59 µM
  TGI: 3.72 µM
[6]
  GI50: 1.48 µM
  TGI: 2.88 µM
[7]
  GI50: 1.02 µM
  LC50: 8.91 µM
  TGI: 3.02 µM
[8]
  GI50: 0.407 µM
  CC50: 3.72 µM
  TGI: 1.38 µM
[9]
  GI50: 1.48 µM
  CC50: 8.51 µM
  TGI: 3.55 µM
[10]
  GI50: 0.309 µM
  CC50: 3.8 µM
  TGI: 1.1 µM
[11]
  GI50: 1.32 µM
  CC50: 5.75 µM
  TGI: 2.75 µM
[12]
  GI50: 0.676 µM
  LC50: 6.46 µM
  TGI: 2.24 µM
